From PubChem
Compounds with a hit are over-represented: about 1.9% of the library has one in this group of screens.
UHRF1 MBD2 ctr: blocks human UHRF1 binding to methylated DNA | 370,000 compounds, 0.75% hits | inhibition, % at 4.4 µM | UHRF1 binding to methylated oligo, TR-FRET; in the data active = inhibition above about 21%;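 also: UHRF1 SRA domain binding a hemimethylated CpG hairpin DNA probe; 0% = median of test compound wells and 100% = reference inhibitor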
LEDGF integ inh: blocks HIV-1 LEDGF/p75-dependent DNA integration. TR-FRET IN-LEDGF/p75 DNA integration, Eu/Cy5. inhibition, % at 3.7 µM. 370,000 compounds, 0.64% hits;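 active = inhibition above the screen-wide mean plus 3 SD, cut at about 13% in these data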;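 also: signal is the Cy5 over europium emission ratio at 671 and 618 nm; 0% = plate median of compound wells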
TDP2 inh: TDP2 (human) inhibition, absorbance primary screen; O95551; 370,000 compounds, 0.34% hits; recombinant TDP2, T5PNP hydrolysis, p-nitrophenol absorbance 415 nm; inhibition, % at 12.8 µM;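 active = inhibition above the mean of all tested compounds plus 3 SD, set per campaign, cut at about 25% in these data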;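 also: 0% = DMSO with enzyme and 100% = buffer with substrate but no TDP2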
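Read-out basis: percent inhibition. System: recombinant human TDP2. Buffer or medium: Mg2+-containing Tris-HCl buffer, pH 7.5. Repeats: single replicate. Timing: reaction 2 h, 37 °C. Benchmarks: high control without enzyme, low control DMSO plus TDP2. Probe or stimulus: 5 mM T5PNP. Doses: 12.8 µM only. Measured by: epi absorbance of p-nitrophenol freed from T5PNP by hydrolysis.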
MBD2 DNA inh: inhibitors of human MBD2 binding to methylated oligonucleotide; AID 686964; TR-FRET; Q9UBB5; 370,000 compounds, 0.31% hits; inhibition, % at 4.4 µM; in the data active = inhibition above about 13%
Rin1 Abl inh: blocks binding of human Rin1 to Abl; TR-FRET Rin1/Abl binding, biochemical; inhibition, % at 7.35 µM; 360,000 compounds, 0.4% hits; in the data active = inhibition above about 5%, passing the limit was not always enough
IN multimer up: HIV-1 integrase multimerization activation, counter-screen | shares compounds with LEDGF integ inh | TR-FRET HIV-1 integrase multimerization, biochemical | activation, % at 7.7 µM | 2,000 compounds, 17% hits | AID 1053131; in the data active = activation above about 8.9%
TRFRET interf: counter-screen for LEDGF/p75 integration inhibitors: TR-FRET optical interference; shares compounds with LEDGF integ inh; TR-FRET optical interference counterscreen, HIV-1 IN multimerization; inhibition, % at 7.7 µM; 2,000 tested, under 10 active; AID 1053135;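 active = inhibition above the mean over all tested compounds plus 3 SD, which no compound reached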;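 also: 0% = integrase with antibodies and DMSO and 100% = antibodies without integrase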
LEDGF integ conf: LEDGF/p75-dependent HIV-1 integration inhibition, confirmation | shares compounds with LEDGF integ inh | TR-FRET LEDGF/p75-dependent HIV-1 integration, biochemical | inhibition, % at 3.7 µM | 2,000 compounds, 36% hits; in the data active = inhibition above about 14%
* marks the source's active call; other numbers are inactive results; / = not tested or not shown.

SMILES	UHRF1 MBD2 ctr	LEDGF integ inh	TDP2 inh	MBD2 DNA inh	Rin1 Abl inh	IN multimer up	TRFRET interf	LEDGF integ conf
Cc1[nH][nH]c(=O)c1N=Nc1ccccc1Cl	-15	0	-1	-15	-1	/	/	/
COc1ccc(S(=O)(=O)N2CCOCC2)cc1NC(=O)C1CCN(S(=O)(=O)c2ccc(Cl)cc2)CC1	-2	1	10	3	7	/	/	/
Oc1ccc(C=Nc2ccc(N3CCOCC3)cc2)c(O)c1	-3	19*	12	-3	0	19*	-97	23*
C[C@H]1[C@@H](OC(=O)Nc2cccc(C(F)(F)F)c2)CC[C@@]23CCCN2C(=O)CCC[C@@H]13	1	-2	3	-1	/	/	/	/
O=C1NC(=Nc2ccccc2)S/C1=C\C=C\c1ccco1	13	34*	5	4	2	16*	-57	58*
COc1ccccc1Nc1nc(N)nc(CN2CCC(Cc3ccccc3)CC2)n1	9	15*	-9	10	-2	0	2	6
COC(=O)[C@]12C[C@H](CC(=O)N3CCCCC3)C(=O)N(Cc3ccco3)C1=C[C@H](C1CCCC1)O[C@@H]2C	2	5	-1	0	/	/	/	/
COc1cc(C=Nn2c(-c3cc(-c4ccccc4)n[nH]3)n[nH]c2=S)ccc1OC(C)=O	-1	0	5	2	/	/	/	/
COC(=O)CCCC1=CC2=CC(=O)C(C)(OC(=O)c3cccs3)C(=O)C2=CN1Cc1ccco1 (configuration not stated)	13	25*	-1	-1	-1	2	-6	18*
CCOC(=O)N1CCN(CC(=O)Nc2nccs2)CC1	-1	0	-3	-6	-4	/	/	/
O=C(O)c1ccc(NS(=O)(=O)c2ccc3c(c2)C2C=CCC2C(c2ccccc2F)N3)cc1 (configuration not stated)	13	43*	13	4	7	17*	-61	33*
Cc1cc(C)n(CC(=O)NC2CCCc3c2cnn3-c2ccc(C)c(C)c2)n1 (configuration not stated)	-1	-1	9	-1	1	/	/	/
Cc1ncc(CN2CCC(C(=O)Nc3cccc(-c4cscn4)c3)CC2)cn1	0	8	3	-4	2	/	/	/
C/C(CC(=O)Nc1ccccn1)=N\NC(=O)c1ccccc1O	-5	38*	-21	-5	-1	1	-4	46*
COC(=O)[C@]1(C)N[C@H](CN(C)S(=O)(=O)c2ccc(C(F)(F)F)cc2)[C@@H]2C(=O)N(C)C(=O)[C@@H]21	-3	36*	2	1	-2	-2	8	-5
CC(=O)Nc1ccc(SCC(=O)c2cc(C)n(-c3ccccc3)c2C)cc1	11	0	-3	1	2	/	/	/
Cc1cccn2c(=O)c3cc(C#N)c(=NC(=O)c4ccco4)n(Cc4ccco4)c3nc12	-3	3	-9	-6	-4	/	/	/
Cc1ccc(CNc2ncnc3ccc(-c4ccc(CO)o4)cc23)o1	-2	19*	-4	-3	-2	6	-29	5
S=C(Nc1ccc(N2CCOCC2)cc1)Nc1ccc2nc(-c3ccco3)c(-c3ccco3)nc2c1	-5	27*	14	-3	-2	18*	-65	51*
CCCCCCSc1ccc([C@H]2N[C@@](C)(C(=O)OC)[C@H]3C(=O)N(CC)C(=O)[C@@H]23)cc1	0	15*	-9	3	3	0	-1	-3
Cc1ccccc1NC(=S)NNC(=O)c1csc2c1CCC(C)C2 (configuration not stated)	-2	51*	-1	-2	0	0	-2	0
Cc1cc(C)cc(CC(=O)N2CCC2(C)C(=O)NS(=O)(=O)c2cccc(OC(F)F)c2)c1 (configuration not stated)	-1	17*	-1	0	-1	0	-1	-3
COC1=C(N)C(=O)c2nc(C)ccc2C1=O	9	20*	21	-2	4	0	2	44*
O=c1cc(-c2ccccc2)oc2cc(O)c(O)c(O)c12	12	30*	7	8	21*	5	-27	26*
Cc1ccc(S(=O)(=O)NN=C2CC3CCC2(C)C3(C)C)cc1 (configuration not stated)	0	17*	0	2	6	2	-9	-3
SMILES	UHRF1 MBD2 ctr	LEDGF integ inh	TDP2 inh	MBD2 DNA inh	Rin1 Abl inh	IN multimer up	TRFRET interf	LEDGF integ conf
C=CCN1C(C(=O)OC)CN(Cc2cn(CCC3OCCO3)nn2)CCS1(=O)=O (configuration not stated)	19	0	-1	10	/	/	/	/
Cn1c(NC(=O)c2ccccc2)nc(Cc2ccccc2)c1Cc1ccccc1	-2	25*	-7	-5	/	1	-4	27*
O=C(C1CCC1)N1CCc2cc(S(=O)(=O)N3CCN(c4ccccc4F)CC3)ccc21	1	-3	-3	5	/	/	/	/
O=C(N/N=C\c1c(O)ccc2ccccc12)c1ccc(S(=O)(=O)N2CCCCC2)cc1	1	41*	-7	-7	-2	0	1	-5
CN(c1ccccc1)c1nc(N)c([N+](=O)[O-])c(N2CCCCC2)n1	0	2	-1	3	-1	/	/	/
Oc1ccc(C=Nc2cccc3ccccc23)c(O)c1	-12	12	16	-7	-4	/	/	/
COc1ccc(CNC(=O)C2CCCN(c3nc4ccccc4o3)C2)cc1 (configuration not stated)	3	-3	2	5	/	/	/	/
Cc1cc(-c2cc(C)c(N)cc2C)c(C)cc1N	1	14*	8	1	0	2	-10	1
Cc1ccc(Oc2ncccc2C(=O)NCC(=O)O)cc1	0	17*	-3	-6	4	0	0	0
Cc1cc2c(c(=O)n1Cc1ccccn1)C(C(C)C)C(C#N)=C(N)O2 (configuration not stated)	12	17*	10	3	-1	0	1	-7
COc1ccccc1NC(=O)/C(C#N)=C/C=C/c1ccco1	6	25*	0	6	2	1	-5	4
O=C(O)c1cc(-c2ccco2)nn1-c1cccc(Cl)c1	28*	15*	-1	6	-2	1	-4	11
Clc1ccccc1-c1ccc(CN2CCN(c3ccccc3)CC2)o1	0	31*	-1	1	-1	0	1	0
COc1cccc(C(=O)NCC2CCCN(C(=O)Cc3cccc(C)c3)C2)c1OC (configuration not stated)	-1	-1	6	1	-2	/	/	/
